Data published in ChEMBL document CHEMBL3259741, “Three new cucurbitane triterpenoids from Hemsleya penxianensis and their cytotoxic activities” (Bioorg Med Chem Lett, 2014).
≈ marks a conversion by molar mass, not a printed value.

Legend:
Assay type in all cases: functional, cell-based
[1] = Cytotoxicity against human H460 cells after 48 hrs by MTT assay; details: NCI-H460, 48 h
Outline: (§1)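 Cells in RPMI1640 with 15% FBS were trypsinized (0.25%) and seeded at 1 × 10^5/mL, then incubated 24 h at 37 °C in 5% CO2. Agents were added at final concentrations of 50, 10, 2, 0.4 and 0.08 for a further 48 h. MTT (0.5%) was applied for 4 h, formazan dissolved in DMSO, and OD read at 570 nm. % inhibition = (OD0−ODS)/OD0; IC50 was taken as 50% growth inhibition. Mean of three experiments in triplicate.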

SW-620 = test: Cytotoxicity against human SW620 cells after 48 hrs by MTT assay; details: SW-620, 48 h; outline: as §1
COLO 205 = test: Cytotoxicity against human COLO205 cells after 48 hrs by MTT assay; details: COLO 205, 48 h
Outline: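 COLO205 cells were grown in RPMI1640 with 15% FBS, seeded at 2 × 10^5/mL, and incubated 24 h at 37 °C in 5% CO2. Agents were then given at final 50, 10, 2, 0.4 and 0.08 for 48 h. Read-out used 0.5% MTT for 4 h, DMSO solubilization and OD at 570 nm. Inhibition = (OD0−ODS)/OD0; IC50 = concentration giving 50% inhibition. Mean of three experiments in triplicate.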

| Structure (SMILES) | IC50 [1] | IC50 (SW-620) | IC50 (COLO 205) |
| --- | --- | --- | --- |
| CC(=O)OC(C)(C)CCC(=O)[C@](C)(O)[C@H]1[C@H](O)C[C@@]2(C)[C@@H]3CC=C4[C@@H](C[C@H](O)[C@@H](O)C4(C)C)[C@]3(C)C(=O)C[C@]12C [HEMSLECIN A] | 11.5 µg/mL (≈ 20.5 µM) | 1.11 µg/mL (≈ 1.97 µM) | 1.09 µg/mL (≈ 1.94 µM) |
| CC(=O)O[C@@H]1C[C@@]2(C)[C@@H]3CC=C4[C@@H](C[C@H](O)[C@@H](O)C4(C)C)[C@]3(C)C(=O)C[C@]2(C)[C@H]1C(C)(O)C(=O)/C=C/C(C)(C)O (stereo partly drawn) | 3.43 µg/mL (≈ 6.12 µM) | 0.42 µg/mL (≈ 0.749 µM) | 0.44 µg/mL (≈ 0.785 µM) |
| CC(C)(O)CCC(=O)[C@](C)(O)[C@H]1[C@H](O)C[C@@]2(C)[C@@H]3CC=C4[C@@H](C[C@H](O)[C@@H](O)C4(C)C)[C@]3(C)C(=O)C[C@]12C | 7.09 µg/mL (≈ 13.6 µM) | 1.03 µg/mL (≈ 1.98 µM) | 0.64 µg/mL (≈ 1.23 µM) |
| CC(=O)O[C@@H]1C[C@@]2(C)[C@@H]3CC=C4[C@@H](C[C@H](O[C@@H]5O[C@H](CO)[C@@H](O)[C@H](O)[C@H]5O)[C@@H](O)C4(C)C)[C@]3(C)C(=O)C[C@]2(C)[C@H]1C(C)(O)C(=O)/C=C/C(C)(C)OC(C)=O (stereo partly drawn) | 8.55 µg/mL (≈ 11.2 µM) | 6.63 µg/mL (≈ 8.67 µM) | 24.9 µg/mL (≈ 32.6 µM) |
| C[C@H](CCC=C(CO)CO)[C@H]1CC[C@@]2(C)[C@@H]3CC=C4[C@@H](CC[C@H](O[C@@H]5O[C@H](CO)[C@@H](O)[C@H](O)[C@H]5O)C4(C)C)[C@]3(C)[C@H](O)C[C@]12C | 2.96 µg/mL (≈ 4.65 µM) | 1.99 µg/mL (≈ 3.12 µM) | 3.84 µg/mL (≈ 6.03 µM) |
| C/C(C=O)=C\CC[C@@H](C)[C@H]1CC[C@@]2(C)[C@@H]3CC=C4[C@@H](CC[C@H](O[C@@H]5O[C@H](CO)[C@@H](O)[C@H](O)[C@H]5O)C4(C)C)[C@]3(C)C(=O)C[C@]12C | 0.46 µg/mL (≈ 0.746 µM) | 0.64 µg/mL (≈ 1.04 µM) | 0.78 µg/mL (≈ 1.26 µM) |
